The values that follow come from ChEMBL document CHEMBL1126020, “Potent non-6-fluoro-substituted quinolone antibacterials: synthesis and biological activity” (1992).

As a reminder, the MIC is the smallest concentration in the dilution series that meets the test's criterion for growth inhibition. Higher therefore signals a need for much substance.

What all share (assay type): functional
The subject of assay [1] is Pseudomonas aeruginosa. The experiment in a line: In vitro antimicrobial activity against strain Pseudomonas aeruginosa 9843. An outline of the steps:
(§1)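 MICs by serial 2-fold broth dilution in nutrient broth. Inoculum adjusted to 10^6 CFU/mL, with compounds tested from 0.0005 to 250 μg/mL. Plates incubated 18 h at 37 °C. MIC taken as the lowest concentration preventing visible bacterial growth.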

Assay [2] relates to Enterococcus faecalis. The experiment in a line: In vitro antimicrobial activity against strain Enterococcus faecalis 9809. An outline of the steps: as §1
Assay [3] has as its system Enterobacter cloacae. The experiment in a line: In vitro antimicrobial activity against strain Enterobacter cloacae 9656.
The subject of assay [4] is Morganella morganii. In words: In vitro antimicrobial activity against strain Morganella morganii 15153. An outline of the steps:
as §1

Assay [5] relates to Klebsiella pneumoniae. In words: In vitro antimicrobial activity against strain Klebsiella pneumoniae 9664. An outline of the steps: as §1
The test system of assay [6] is Escherichia coli. The experiment in a line: In vitro antimicrobial activity against strain Escherichia coli 15119. An outline of the steps:
as §1

Assay [7] relates to Staphylococcus aureus. The experiment in a line: In vitro antimicrobial activity against strain Staphylococcus aureus 9537. An outline of the steps:
as §1

The test system of assay [8] is Proteus mirabilis. In words: In vitro antimicrobial activity against strain Proteus mirabilis 9900. An outline of the steps:
as §1

Assay [9] relates to Streptococcus pneumoniae. In words: In vitro antimicrobial activity against strain Streptococcus pneumoniae 9585. An outline of the steps: as §1

≈ marks a conversion by molar mass, not a printed value.

For the compound `NC1CCN(c2cc3c(cc2F)c(=O)c(C(=O)O)cn3C2CC2)C1` (stereo not given), the MIC came to 0.25 µg/mL (≈ 0.754 µM) in [1]; 0.25 µg/mL (≈ 0.754 µM) in assay [2]; 0.004 µg/mL (≈ 0.0121 µM) in [3]; 0.016 µg/mL (≈ 0.0483 µM) in assay [4]; 0.03 µg/mL (≈ 0.0905 µM) in [5]; 0.004 µg/mL (≈ 0.0121 µM) in assay [6]. The MIC in assay [7] is 0.03 µg/mL (≈ 0.0905 µM); in assay [8], 0.03 µg/mL (≈ 0.0905 µM); in [9], 0.13 µg/mL (≈ 0.392 µM).

Regarding `NC1CCN(c2c(F)cc3c(=O)c(C(=O)O)cn(C4CC4)c3c2F)C1` (stereo not given), the MIC was 0.13 µg/mL (≈ 0.372 µM) in [1]; 2 µg/mL (≈ 5.73 µM) in [2]; 0.016 µg/mL (≈ 0.0458 µM) in assay [3]; 0.016 µg/mL (≈ 0.0458 µM) in assay [4]; 0.03 µg/mL (≈ 0.0859 µM) in assay [5]; 0.008 µg/mL (≈ 0.0229 µM) in [6]. Also, the MIC in assay [7] worked out at 0.008 µg/mL (≈ 0.0229 µM); in [8] it was 0.016 µg/mL (≈ 0.0458 µM); in assay [9] it was 0.03 µg/mL (≈ 0.0859 µM).

Turning to `NC1CCN(c2cc(F)c3c(=O)c(C(=O)O)cn(C4CC4)c3c2F)C1` (stereo not given), the MIC in assay [1] worked out at 2 µg/mL (≈ 5.73 µM); in assay [2], 4 µg/mL (≈ 11.5 µM); in assay [3] it was 0.06 µg/mL (≈ 0.172 µM); in assay [4] it was 0.06 µg/mL (≈ 0.172 µM); in assay [5], 0.13 µg/mL (≈ 0.372 µM); in [6] it was 0.06 µg/mL (≈ 0.172 µM). Further, the MIC in assay [7] worked out at 0.13 µg/mL (≈ 0.372 µM); in assay [8], 0.13 µg/mL (≈ 0.372 µM); in assay [9], 4 µg/mL (≈ 11.5 µM).

For the compound `NC1CCN(c2ccc3c(=O)c(C(=O)O)cn(C4CC4)c3c2)C1` (stereo not given), the MIC in [1] amounted to 0.5 µg/mL (≈ 1.6 µM); in assay [2], 4 µg/mL (≈ 12.8 µM); in [3] it was 0.13 µg/mL (≈ 0.415 µM); in assay [4] it was 0.13 µg/mL (≈ 0.415 µM); in assay [5], 0.06 µg/mL (≈ 0.191 µM); in assay [6], 0.008 µg/mL (≈ 0.0255 µM). In addition, the MIC in assay [7] was determined as 0.25 µg/mL (≈ 0.798 µM); in assay [8] it was 0.13 µg/mL (≈ 0.415 µM); in assay [9], 2 µg/mL (≈ 6.38 µM).

Turning to `NC1CCN(c2cc(F)c3c(=O)c(C(=O)O)cn(C4CC4)c3c2)C1` (stereo not given), the MIC came to 4 µg/mL (≈ 12.1 µM) in [1]; 16 µg/mL (≈ 48.3 µM) in [2]; 0.13 µg/mL (≈ 0.392 µM) in [3]; 0.25 µg/mL (≈ 0.754 µM) in assay [4]; 0.5 µg/mL (≈ 1.51 µM) in [5]; 0.13 µg/mL (≈ 0.392 µM) in assay [6]. Moreover, the MIC in assay [7] is 1 µg/mL (≈ 3.02 µM); in [8], 0.5 µg/mL (≈ 1.51 µM); in assay [9], 4 µg/mL (≈ 12.1 µM).

For `NC1CCN(c2ccc3c(=O)c(C(=O)O)cn(C4CC4)c3c2F)C1` (stereo not given), the MIC in assay [1] was determined as 0.25 µg/mL (≈ 0.754 µM); in assay [2] it was 0.25 µg/mL (≈ 0.754 µM); in [3] it was 0.03 µg/mL (≈ 0.0905 µM); in assay [4] it was 0.016 µg/mL (≈ 0.0483 µM); in assay [5] it was 0.016 µg/mL (≈ 0.0483 µM); in [6] it was 0.008 µg/mL (≈ 0.0241 µM). The MIC in assay [7] was determined as 0.03 µg/mL (≈ 0.0905 µM); in assay [8] it was 0.03 µg/mL (≈ 0.0905 µM); in assay [9], 0.5 µg/mL (≈ 1.51 µM).

Take `O=C(O)c1cn(C2CC2)c2cc(N3CCNCC3)c(F)cc2c1=O` [CIPROFLOXACIN]: the MIC was found to be 0.5 µg/mL (≈ 1.51 µM) in assay [2]; 0.08 µg/mL (≈ 0.241 µM) in assay [4]; 0.06 µg/mL (≈ 0.181 µM) in [5]; 0.06 µg/mL (≈ 0.181 µM) in assay [7]; 0.008 µg/mL (≈ 0.0241 µM) in assay [8]; 0.25 µg/mL (≈ 0.754 µM) in [9].
